Assay results collected from several papers.
Compare with care: the assays were run in different laboratories.
SLC10A2: Ileal sodium/bile acid cotransporter (SLC10A2, Homo sapiens, UniProt Q12908)
SETD7: Histone-lysine N-methyltransferase SETD7 (SETD7, Homo sapiens, UniProt Q8WTS6)
HSD11B1: 11-beta-hydroxysteroid dehydrogenase 1 (HSD11B1, Homo sapiens, UniProt P28845)
CNR2: Cannabinoid receptor 2 (CNR2, Homo sapiens, UniProt P34972)
DRD5: D(1B) dopamine receptor (DRD5, Homo sapiens, UniProt P21918)

| Structure (SMILES) | target | test | setting | inhibition [%] |
| --- | --- | --- | --- | --- |
| NS(=O)(=O)c1cc2c(cc1Cl)NC(C(Cl)Cl)NS2(=O)=O (centres unmarked) | SLC10A2 | transporter uptake, inhibitor, radiometric | 1 mM | 44.7 |
| O=C1c2c(O)cccc2Cc2cccc(O)c21 | SETD7 | cell-free assay | 10 µM | 8 |
| CC(=O)N[C@H]1CSSC[C@@H](C(=O)N[C@H](Cc2c[nH]c3ccccc23)C(N)=O)NC(=O)[C@H](Cc2ccccc2)NC(=O)[C@H](CCCNC(=N)N)NC1=O | Melanocortin receptor 5 (MC5R, Homo sapiens, UniProt P33032) | ligand displacement, radioligand | 10 µM, 40 min | 0 |
| NS(=O)(=O)c1cc2c(cc1Cl)NCNS2(=O)=O | SLC10A2 | transporter uptake, inhibitor, radiometric | 1 mM | 25.8 |
| Cc1cc(-c2ccc(/N=N/c3ccc4c(S(=O)(=O)O)cc(S(=O)(=O)O)c(N)c4c3O)c(C)c2)ccc1/N=N/c1ccc2c(S(=O)(=O)O)cc(S(=O)(=O)O)c(N)c2c1O | SETD7 | cell-free assay | 10 µM | 101 |
| CC(C)c1c(C(=O)Nc2ccccc2)c(-c2ccccc2)c(-c2ccc(F)cc2)n1CC[C@@H](O)C[C@@H](O)CC(=O)O | HSD11B1 | enzyme activity, inhibitor | 20 µM, lysate | < 40 |
| O=C(c1ccc(Cl)cc1)N(Cc1ccccc1)C1CCCCC1 | CNR2 | cell-free assay | 10 µM | 41.6 |
| CCCCc1oc2ccccc2c1C(=O)c1cc(I)c(OCCN(CC)CC)c(I)c1 | HSD11B1 | enzyme activity, inhibitor | 20 µM, lysate | < 40 |
| O=C(O[C@@H]1Cc2c(O)cc(O)cc2O[C@@H]1c1cc(O)c(O)c(O)c1-c1c([C@H]2Oc3cc(O)cc(O)c3C[C@H]2O)cc(O)c(O)c1O)c1cc(O)c(O)c(O)c1 | SETD7 | cell-free assay | 10 µM | 53 |
| C=C(C)C(=O)Nc1cc(C(=O)O)cc(C(=O)O)c1 | Galanin receptor type 1 (GALR1, Homo sapiens, UniProt P47211) | cell-free assay, radioligand | 10 µM | 22 |
| O=C1N=C(N2CCCCN2)S/C1=C\c1ccc(F)cc1O | Galanin receptor type 2 (GALR2, Homo sapiens, UniProt O43603) | ligand displacement, radioligand | 10 µM | < 10 |
| CCCCNc1cc(C(=O)O)cc(S(N)(=O)=O)c1Oc1ccccc1 | SLC10A2 | transporter uptake, inhibitor, radiometric | 1 mM | 78.1 |
| Ic1cccc2cnccc12 | Protein mono-ADP-ribosyltransferase PARP6 (PARP6, Homo sapiens, UniProt Q2NL67) | enzyme activity, inhibitor | 10 µM | 11 |
| C[C@H]1C[C@@H]2[C@H]([C@@H](O)C[C@@]3(C)[C@H]2CC[C@]3(O)C(=O)CO)[C@@]2(C)C=CC(=O)C=C12 | SLC10A2 | transporter uptake, inhibitor, radiometric | 1 mM | < 10 |
| CN(C)c1ccc(C(=C2C=CC(=[N+](C)C)C=C2)c2ccc(N(C)C)cc2)cc1 | SETD7 | cell-free assay | 10 µM | 59 |
| COc1cc(NC(C)=O)c(Cl)cc1C(=O)Nc1nccs1 | Beta-2 adrenergic receptor (ADRB2, Homo sapiens, UniProt P07550) | cell-free assay | 10 µM | -8.3 |

| Structure (SMILES) | target | test | setting | inhibition [%] |
| --- | --- | --- | --- | --- |
| CCN(c1cc(C#CCN2CCOCC2)cc(C(=O)NCc2c(C)cc(C)[nH]c2=O)c1C)[C@H]1CC[C@H](N(C)CCOC)CC1 | Histone-lysine N-methyltransferase SUV39H1 (SUV39H1, Homo sapiens, UniProt O43463) | enzyme activity, inhibitor | 1 µM | 11 |
| CCN(CC)c1ccc(C2Nc3ccc(C(=O)c4ccccc4)cc3NC3=C2C(=O)CC(C)(C)C3)cc1 (centres unmarked) | DRD5 | ligand displacement, radioligand | 10 µM | 37 |
| CN1CCCCC1CCN1c2ccccc2Sc2ccc([S+](C)[O-])cc21 (centres unmarked) | SLC10A2 | transporter uptake, inhibitor, radiometric | 1 mM | 73.6 |
| Cc1cc(O)c(C=O)c2c1C(=O)Oc1c(C)c(O)c3c(c1O2)C(O)OC3=O (centres unmarked) | SETD7 | cell-free assay | 10 µM | 0 |
| CCCN(CCC)S(=O)(=O)c1ccc(C(=O)O)cc1 | SLC10A2 | transporter uptake, inhibitor, radiometric | 1 mM | 47.4 |
| CN1CC(Oc2cnc(C#N)cc2-c2ccn3nc(NC(=O)C4CC4)cc3c2)C1 | Cyclin-dependent kinase-like 3 (CDKL3, Homo sapiens, UniProt Q8IVW4) | enzyme activity, inhibitor | 1 µM | 1 |
| O=C(O)c1ncccc1O | 72 kDa type IV collagenase (MMP2, Homo sapiens, UniProt P08253) | enzyme activity, inhibitor, fluorescence | 1 mM | ~50 |
| COc1ccc(-n2nc(OCCCN3CCCCC3)ccc2=O)cc1 | CNR2 | ligand displacement | 1 µM | 33.1 |
| CN1CCC(=C2c3ccccc3Sc3ccccc32)CC1 | SETD7 | cell-free assay | 10 µM | 41 |
| CCC(C)(C)C(=O)O[C@H]1C[C@@H](C)C=C2C=C[C@H](C)[C@H](CC[C@@H]3C[C@@H](O)CC(=O)O3)[C@H]21 | HSD11B1 | enzyme activity, inhibitor | 20 µM, lysate | < 40 |
| N#Cc1cc(Cn2c(N3CCCC3)nc3ccccc32)ccc1F | DRD5 | ligand displacement | 10 µM | 48.7 |
| O=C(O[C@@H]1Cc2c(O)cc(O)cc2O[C@@H]1c1cc(O)c(=O)c2c(O)c(O)cc([C@H]3Oc4cc(O)cc(O)c4C[C@H]3OC(=O)c3cc(O)c(O)c(O)c3)c2c1)c1cc(O)c(O)c(O)c1 | SETD7 | cell-free assay | 10 µM | 38 |
| COc1ccc2c(c1)c(CC(=O)O)c(C)n2C(=O)c1ccc(Cl)cc1 | SLC10A2 | transporter uptake, inhibitor, radiometric | 1 mM | 93.2 |
| O=C1C=C2CC3(O)COc4c(ccc(O)c4O)C3=C2C=C1O (centres unmarked) | SETD7 | cell-free assay | 10 µM | 28 |
| Cc1cn([C@H]2C[C@H](N=[N+]=[N-])[C@@H](CO)O2)c(=O)[nH]c1=O | SLC10A2 | transporter uptake, inhibitor, radiometric | 1 mM | < 10 |
| CNC(=O)c1cc(Oc2ccc(NC(=O)Nc3ccc(Cl)c(C(F)(F)F)c3)cc2)ccn1 | G protein-coupled receptor kinase 5 (GRK5, Homo sapiens, UniProt P34947) | enzyme activity, inhibitor | 10 µM | 0 |
